Reference: ChEMBL document CHEMBL5032493, “Synthesis and Evaluation of PPARδ Agonists That Promote Osteogenesis in a Human Mesenchymal Stem Cell Culture and in a Mouse Model of Human Osteoporosis” (J Med Chem, 2021)
The source made the active and inactive calls. No cut-off for these calls is given here.

Tests used:
[1] = system: Mesenchymal stem cells; experiment: Induction of osteogenesis differentiation in human Mesenchymal stem cells at 1 uM incubated for 21 days by Alizarin Red S staining-based microscopic analysis; format: functional, cell-based; conditions: time 21.0 day
[2] = system: Mesenchymal stem cells; experiment: Induction of adipogenesis differentiation in human Mesenchymal stem cells at 1 uM incubated for 21 days by […] staining-based microscopic analysis; format: functional, cell-based; conditions: time 21.0 day
[3] = system: Mesenchymal stem cells; experiment: Induction of adipogenesis differentiation in human Mesenchymal stem cells at 10 uM incubated for 21 days by […] staining-based microscopic analysis; format: functional, cell-based; conditions: time 21.0 day
[4] = system: Mesenchymal stem cells; experiment: Induction of adipogenesis differentiation in human Mesenchymal stem cells at 20 uM incubated for 21 days by […] staining-based microscopic analysis; format: functional, cell-based; conditions: time 21.0 day
[5] = system: Mesenchymal stem cells; experiment: Induction of osteogenesis differentiation in human Mesenchymal stem cells at 10 uM incubated for 21 days by Alizarin Red S staining-based microscopic analysis; format: functional, cell-based; conditions: time 21.0 day
[6] = system: Mesenchymal stem cells; experiment: Induction of osteogenesis differentiation in human Mesenchymal stem cells at 20 uM incubated for 21 days by Alizarin Red S staining-based microscopic analysis; format: functional, cell-based; conditions: time 21.0 day
[7] = biological target: T1, Peroxisome proliferator-activated receptor alpha (Homo sapiens) (UniProt Q07869); experiment: Agonist activity at human PPARalpha transfected in COS-7 cells assessed maximum luciferase activity measured after 24 hrs by cell based luciferase transactivation assay relative to gemfibrozil; conditions: filed as agonist
T1 sequence (whole entry): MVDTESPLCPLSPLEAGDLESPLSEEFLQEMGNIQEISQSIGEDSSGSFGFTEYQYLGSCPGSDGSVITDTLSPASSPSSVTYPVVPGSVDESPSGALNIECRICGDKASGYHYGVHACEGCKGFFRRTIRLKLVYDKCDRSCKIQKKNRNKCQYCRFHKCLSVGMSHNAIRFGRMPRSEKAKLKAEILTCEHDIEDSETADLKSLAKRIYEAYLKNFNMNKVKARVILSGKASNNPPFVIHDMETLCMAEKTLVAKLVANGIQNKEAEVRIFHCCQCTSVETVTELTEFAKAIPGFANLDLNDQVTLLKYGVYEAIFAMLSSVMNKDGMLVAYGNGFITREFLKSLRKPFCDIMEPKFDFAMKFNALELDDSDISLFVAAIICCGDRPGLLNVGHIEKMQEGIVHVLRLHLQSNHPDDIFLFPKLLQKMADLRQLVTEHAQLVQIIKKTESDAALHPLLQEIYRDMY
In short: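 Transient transfection of COS-7 cells with human PPARα, PPARγ or PPARδ plus luciferase reporter; constitutive Renilla luciferase also read. […] Three or more independent experiments in triplicate (N ≥ 9).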

[8] = biological target: T2, Peroxisome proliferator-activated receptor alpha (Homo sapiens, UniProt Q07869); experiment: Agonist activity at human PPARalpha transfected in COS-7 cells assessed luciferase activity measured after 24 hrs by cell based luciferase transactivation assay; conditions: read-out: EC50
T2 sequence (Q07869 whole entry): T1 sequence (whole entry)
In short: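 Transient transfection of COS-7 cells with human PPARα, PPARγ or PPARδ plus luciferase reporter; constitutive Renilla luciferase also read. Three or more independent experiments in triplicate (N ≥ 9).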

[9] = biological target: T3, Peroxisome proliferator-activated receptor delta (Homo sapiens, UniProt Q03181); experiment: Agonist activity at human PPARdelta transfected in COS-7 cells assessed luciferase activity measured after 24 hrs by cell based luciferase transactivation assay
T3 sequence (Q03181 whole entry): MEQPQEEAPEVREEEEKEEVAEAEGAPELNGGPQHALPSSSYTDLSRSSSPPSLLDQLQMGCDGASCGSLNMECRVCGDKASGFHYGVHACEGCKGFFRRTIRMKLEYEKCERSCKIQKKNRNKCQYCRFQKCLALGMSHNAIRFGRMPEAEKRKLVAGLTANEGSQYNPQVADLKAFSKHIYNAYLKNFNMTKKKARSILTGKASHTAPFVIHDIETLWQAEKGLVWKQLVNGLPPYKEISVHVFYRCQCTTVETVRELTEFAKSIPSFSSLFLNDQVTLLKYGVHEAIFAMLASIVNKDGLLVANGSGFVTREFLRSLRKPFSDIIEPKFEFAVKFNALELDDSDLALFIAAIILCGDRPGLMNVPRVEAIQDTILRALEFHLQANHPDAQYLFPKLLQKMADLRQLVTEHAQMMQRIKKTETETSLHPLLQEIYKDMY

[10] = biological target: T4, Peroxisome proliferator-activated receptor gamma (Homo sapiens, UniProt P37231); experiment: Agonist activity at human PPARgamma transfected in COS-7 cells assessed luciferase activity measured after 24 hrs by cell based luciferase transactivation assay; conditions: read-out: EC50
T4 sequence (P37231 whole entry): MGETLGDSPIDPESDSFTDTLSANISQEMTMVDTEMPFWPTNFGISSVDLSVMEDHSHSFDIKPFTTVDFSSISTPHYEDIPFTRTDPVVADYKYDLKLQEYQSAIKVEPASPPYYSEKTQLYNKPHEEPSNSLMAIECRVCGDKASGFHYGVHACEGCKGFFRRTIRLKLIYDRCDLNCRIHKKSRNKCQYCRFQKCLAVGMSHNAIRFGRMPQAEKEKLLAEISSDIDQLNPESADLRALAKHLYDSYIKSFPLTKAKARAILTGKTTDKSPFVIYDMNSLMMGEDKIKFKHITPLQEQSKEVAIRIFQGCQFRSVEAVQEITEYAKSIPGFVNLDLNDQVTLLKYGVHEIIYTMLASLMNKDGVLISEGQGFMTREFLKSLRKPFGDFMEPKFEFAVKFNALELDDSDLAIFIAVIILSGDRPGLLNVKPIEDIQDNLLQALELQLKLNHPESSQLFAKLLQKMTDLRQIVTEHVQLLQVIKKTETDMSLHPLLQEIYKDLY

SMILES: CCc1cc(N(C)Cc2sc(-c3ccc(C(F)(F)F)cc3)nc2C)ccc1/C=C/C(=O)O
- Activity [1]: Active
- Activity [2]: Active
- Activity [3]: Active
- Activity [4]: Active
- Activity [5]: Active
- Activity [6]: Active

SMILES: Cc1nc(-c2ccccc2)sc1COc1ccc(/C=C/C(=O)O)cc1
- Activity [1]: inactive
- Activity [2]: Active
- Activity [3]: Active
- Activity [5]: inactive

SMILES: CN(CCOc1ccc(CC2SC(=O)NC2=O)cc1)c1ccccn1 (stereo not given)
- Activity [2]: Active
- Activity [3]: Active
- Emax [7]: > 120%

SMILES: Cc1nc(-c2ccc(C(F)(F)F)c(F)c2)sc1CNc1ccc(/C=C/C(=O)O)cc1
- Activity [1]: Active
- Activity [2]: inactive
- Activity [3]: Active
- Activity [4]: Active
- Activity [5]: inactive
- Activity [6]: inactive

SMILES: COC(=O)/C=C/c1ccc(OCc2sc(-c3cccc(C(F)(F)F)c3)nc2C)cc1
- Activity [1]: inactive
- Activity [2]: Active

SMILES: Cc1nc(-c2cccc(C(F)(F)F)c2)sc1CN(C)c1ccc(/C=C/C(=O)O)cc1
- Activity [1]: Active
- Activity [2]: inactive
- Activity [3]: Active
- Activity [4]: Active
- Activity [5]: inactive
- Activity [6]: inactive

SMILES: Cc1nc(-c2cccc(C(F)(F)F)c2)sc1CSc1ccc(/C=C/C(=O)O)cc1
- Activity [1]: Active
- Activity [2]: inactive
- Activity [3]: Active
- Activity [4]: Active
- Activity [5]: inactive
- Activity [6]: inactive

SMILES: Cc1nc(-c2ccc(C(F)(F)F)c(F)c2)sc1CN(C)c1ccc(/C=C/C(=O)O)cc1
- Activity [1]: Active
- Activity [2]: inactive
- Activity [3]: inactive
- Activity [4]: Active
- Activity [5]: inactive
- Activity [6]: inactive

SMILES: Cc1nn(-c2ccc(C(F)(F)F)cc2)nc1CN(C)c1ccc(/C=C/C(=O)O)cc1
- Activity [1]: Active
- Activity [2]: inactive
- Activity [3]: inactive
- Activity [4]: inactive
- Activity [5]: Active
- Activity [6]: Active

SMILES: Cc1nc(-c2ccc(C(F)(F)F)cc2)sc1CNc1ccc(/C=C/C(=O)O)cc1
- Activity [1]: Active
- Activity [2]: inactive
- Activity [3]: Active
- Activity [4]: Active
- Activity [5]: Active
- Activity [6]: Active
- EC50 [8]: 6.01 µM
- EC50 [9]: 1.22 µM
- Emax [7]: 377%

SMILES: Cc1ccc(C)c(OCCCC(C)(C)C(=O)O)c1 [GEMFIBROZIL]
- EC50 [8]: 11.8 µM
- Emax [7]: 110%

SMILES: Cc1cc(/C=C/C(=O)O)ccc1N(C)Cc1sc(-c2ccc(C(F)(F)F)cc2)nc1C
- Activity [1]: Active
- Activity [2]: inactive
- Activity [3]: inactive
- Activity [4]: inactive
- Activity [5]: Active
- Activity [6]: Active

SMILES: Cc1nc(-c2ccc(C(F)(F)F)cc2)sc1CSc1ccc(/C=C/C(=O)O)cc1
- Activity [1]: Active
- Activity [2]: inactive
- Activity [3]: inactive
- Activity [5]: Active
- EC50 [8]: 17.7 µM
- EC50 [9]: 0.535 µM
- EC50 [10]: 17 µM
- Emax [7]: 338%

SMILES: Cc1nc(-c2ccccc2)sc1CNc1ccc(/C=C/C(=O)O)cc1
- Activity [1]: Active
- Activity [2]: Active
- Activity [3]: Active
- Activity [5]: inactive

SMILES: Cc1nc(-c2ccc(C(F)(F)F)cc2)sc1CN(Cc1sc(-c2ccc(C(F)(F)F)cc2)nc1C)c1ccc(/C=C/C(=O)O)cc1
- Activity [1]: Active
- Activity [2]: inactive
- Activity [3]: inactive
- Activity [5]: inactive

SMILES: CCN(Cc1sc(-c2ccc(C(F)(F)F)cc2)nc1C)c1ccc(/C=C/C(=O)O)cc1
- Activity [1]: Active
- Activity [2]: Active
- Activity [3]: Active
- Activity [4]: Active
- Activity [5]: Active
- Activity [6]: Active

SMILES: Cc1nc(-c2ccc(C(F)(F)F)cc2)sc1CN(C)c1ccc(/C=C/C(=O)O)c(C(C)C)c1
- Activity [1]: Active
- Activity [2]: inactive
- Activity [3]: inactive
- Activity [4]: inactive
- Activity [5]: Active
- Activity [6]: Active

SMILES: COC(=O)/C=C/c1ccc(OCc2sc(-c3ccc(C(F)(F)F)cc3)nc2C)cc1
- Activity [1]: inactive
- Activity [2]: Active

SMILES: Cc1nc(-c2ccccc2)sc1CSc1ccc(/C=C/C(=O)O)cc1
- Activity [1]: Active
- Activity [2]: Active
- Activity [3]: Active
- Activity [5]: inactive

SMILES: Cc1nn(-c2ccc(C(F)(F)F)cc2)nc1CNc1ccc(/C=C/C(=O)O)cc1
- Activity [1]: Active
- Activity [2]: Active
- Activity [3]: Active
- Activity [4]: Active
- Activity [5]: Active
- Activity [6]: Active

SMILES: Cc1nc(-c2cccc(C(F)(F)F)c2)sc1COc1ccc(/C=C/C(=O)O)cc1
- Activity [1]: Active
- Activity [2]: Active

SMILES: Cc1nc(-c2cccc(C(F)(F)F)c2)sc1CNc1ccc(/C=C/C(=O)O)cc1
- Activity [1]: inactive
- Activity [2]: Active
- Activity [3]: Active
- Activity [4]: Active
- Activity [5]: inactive
- Activity [6]: inactive

SMILES: Cc1nc(-c2ccc(C(F)(F)F)cc2)sc1CN(c1ccc(/C=C/C(=O)O)cc1)C(C)C
- Activity [1]: Active
- Activity [2]: inactive
- Activity [3]: inactive
- Activity [4]: inactive
- Activity [5]: Active
- Activity [6]: Active

SMILES: Cc1nc(-c2ccccc2)sc1CN(C)c1ccc(/C=C/C(=O)O)cc1
- Activity [1]: Active
- Activity [2]: inactive
- Activity [3]: Active
- Activity [4]: Active
- Activity [5]: inactive
- Activity [6]: inactive

SMILES: Cc1sc(-c2ccc(C(F)(F)F)cc2)nc1CN(C)c1ccc(/C=C/C(=O)O)cc1
- Activity [1]: Active
- Activity [2]: inactive
- Activity [3]: inactive
- Activity [4]: inactive
- Activity [5]: Active
- Activity [6]: inactive

SMILES: Cc1nc(-c2ccc(C(F)(F)F)c(F)c2)sc1CN(C(=O)OC(C)(C)C)c1ccc(/C=C/C(=O)O)cc1
- Activity [1]: Active
- Activity [2]: inactive
- Activity [3]: Active
- Activity [4]: Active
- Activity [5]: inactive
- Activity [6]: inactive

SMILES: CCCN(Cc1sc(-c2ccc(C(F)(F)F)cc2)nc1C)c1ccc(/C=C/C(=O)O)cc1
- Activity [1]: Active
- Activity [2]: inactive
- Activity [3]: Active
- Activity [4]: Active
- Activity [5]: Active
- Activity [6]: inactive
